Rtt109 Vps75: C. albicans Rtt109 histone acetyltransferase inhibition. 0.16% of 330,000 active. inhibition, % at 34.9 µM. purified Rtt109/Vps75, ThioGlo CoA-SH fluorescence, 4 h;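 active = inhibition of at least 50% in every replicate; inconclusive = best replicate reaches 50% inhibition but some replicates fall short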
CAL PDZ FP-1: inhibitors of human CAL PDZ peptide binding. Q9HD26. purified CAL PDZ, TMR-peptide fluorescence polarization, 1 h. inhibition, % at 20 µM. 0.02% of 330,000 active;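 active = highest replicate inhibition of at least 40%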
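Material: tagged CAL PDZ domain; buffer or medium: 25 mM sodium phosphate pH 7.4, 150 mM NaCl, TCEP, IgG, Thesit; compound dosing: single point, 20 µM; schedule: 1 h incubation at room temperature before polarization reading; measured by: FP readout, S and P plane fluorescence; read-out basis: percent inhibition from loss of millipolarization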
CAL PDZ FP-2: inhibitors of human CAL PDZ peptide binding; Q9HD26; purified CAL PDZ, TMR-peptide fluorescence polarization, 1 h; inhibition, % at 24.9 µM; 0.92% of 300,000 active; AID 602252;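 active = mean inhibition of at least 30% with at least half of replicates also reaching 30%; inconclusive = no clear call, values can overlap the other calls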
DYRK1A inh: inhibitors of rat Dyrk1A kinase | Q63470 | ADP-Glo luminescence, NFATc1 peptide | inhibition, % at 12.5 µM | 0.43% of 310,000 active | AID 504441; in the data active = inhibition above about 50%
ALR inh: inhibitors of human sulfhydryl oxidase ALR. P55789. AID 485317. 3.8% of 290,000 active. inhibition, % (no concentration beside the values). purified ALR, DTT oxidation, H2O2 HRP-luminol luminescence;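 active = mean replicate inhibition above about 79%, with every replicate also reaching it, limit read from the data; inconclusive = only one of the two criteria met; inactive = mean below limit and not every replicate reaching it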
Target sequence (P55789 whole entry, looked up): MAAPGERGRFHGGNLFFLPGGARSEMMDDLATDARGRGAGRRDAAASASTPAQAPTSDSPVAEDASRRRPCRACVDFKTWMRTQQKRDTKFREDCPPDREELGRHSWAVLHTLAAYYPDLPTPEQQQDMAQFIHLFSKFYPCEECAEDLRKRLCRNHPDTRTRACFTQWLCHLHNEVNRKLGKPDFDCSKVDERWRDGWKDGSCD
Each line names hits and unclear results; the compound was inactive in the other large screens. Only some compounds are listed: those with a hit (about 4.3% of all), similar ones and a draw of the others.

Cc1[nH]c2ccccc2c1SCC(=O)O	none
Cc1ccn2c(NC3CCCC3)c(-c3ccccn3)nc2c1	ALR inh 98
COc1cc(/C=N/Nc2ccccc2)ccc1O	ALR inh 99.4 (no result: CAL PDZ FP-2, DYRK1A inh)
Cc1cccc(NC(=O)c2nc[nH]c2C(=O)N[C@@H](C)C(=O)OC(C)(C)C)c1	none
Nc1ccc2oc3ccc(N)cc3c(=O)c2c1	ALR inh 99.2
COc1cccc(Oc2cn[nH]c2-c2ccc(O)cc2O)c1	ALR inh 80
COc1ccc(-c2cn[nH]c2N)cc1OC	ALR inh 99
COc1ccc(C2CC(c3ccccc3OC(C)=O)=NN2C(C)=O)cc1 (stereo not drawn)	CAL PDZ FP-2 91
O=C(Nc1nc(-c2cccs2)cs1)c1ccco1	none
Cc1ccc(CCNC(=O)C2CCN(S(=O)(=O)c3ccc4c(c3)CCC(=O)N4)CC2)cc1	none (no result: CAL PDZ FP-2)
CN(C(=O)COC(=O)c1nn(C)c(=O)c2ccccc12)c1c(N)n(Cc2ccccc2)c(=O)[nH]c1=O	none
CC(NC(=O)COc1cccnc1[N+](=O)[O-])c1ccc(Cl)cc1 (stereo not drawn)	none
COc1cc(/C=N/NC(=O)CNc2n[nH]c(=O)[nH]c2=O)ccc1O	ALR inh 98
COc1ccc(C2CC(c3ccccc3OC(C)=O)=NN2C(=O)/C=C/c2ccccc2)cc1 (stereo not drawn)	CAL PDZ FP-2 52
CCC(=O)Nc1ccc(Nc2ccccc2)cc1	none (no result: ALR inh)
COc1ccc(NC(=O)Cn2ccc(C(F)(F)F)n2)cc1S(=O)(=O)N1CCOCC1	none
Cc1ccc(-n2nnc(-c3nccs3)n2)cc1	none (no result: ALR inh)
Cc1cc(C)cc(NC(=S)NCCN2CCOCC2)c1	none
Nc1ccccc1OCP(=O)(c1ccccc1)c1ccccc1	ALR inh 96.2
CCOC(=O)C1(CCc2ccccc2)CCN(C(=O)Cc2nonc2C)CC1	ALR inh 100
CC(Oc1ccccc1)C(=O)Nc1ccccc1O (stereo not drawn)	ALR inh 89.9
COc1cccc(CN(C)C(=O)CSCC(=O)Nc2cccc(C)c2)c1OC	ALR inh 92 (no result: CAL PDZ FP-2)
O=C1NC(=O)C(=Cc2ccccc2)N1	none (no result: ALR inh)
CNCc1ccccc1Sc1cc(O)ccc1O	ALR inh 82
Cc1c(Br)c(=O)oc2c(Br)c(O)c(O)cc12	ALR inh 98
O=C(CN1CCN(CC(=O)Nc2cccc(F)c2)CC1)Nc1ccc(-c2ccccc2)cc1	CAL PDZ FP-2 58.3
COc1ccc(Cl)cc1C(=O)NNC1CC(=O)N(Cc2ccc(Cl)cc2)C1=O (stereo not drawn)	none
CCOC(=O)c1cc(C(C)C)sc1NC(=O)COC(=O)CCS(=O)(=O)c1ccccc1	none
COc1ccc(C(=O)COC(=O)c2ccc3c(c2)OCCO3)c(OC)c1	none (no result: ALR inh)
O=C(O)c1cc2cc(Oc3ccccc3)ccc2[nH]1	none (no result: DYRK1A inh)
CC(=O)Nc1cc(-c2ccccc2)ccc1O	ALR inh 99.5
COc1ccc(/C=C2\Oc3cc(OCC(=O)N4CCC(C(=O)O)CC4)ccc3C2=O)c(OC)c1	none (no result: ALR inh)
COc1ccc(NC(=O)CC2Nc3cccc4cccc(c34)NC2=O)cc1 (stereo not drawn)	ALR inh 99.7
COc1ccc(-n2c(N)cc(=O)nc2SCC(=O)N2CCN(c3ccccc3)CC2)cc1	ALR inh 99
COc1cccc(C2Nc3ccccc3C(=O)N2c2ccc(F)cc2)c1O (stereo not drawn)	none
COc1ccc(/C=N/NC(=O)c2ccoc2C)cc1O	ALR inh 99
Cc1[nH]n(-c2ccccc2)c(=O)c1-c1ccccc1	none
CC(C)(CNC(=O)c1cccs1)N1CCOCC1	none
COc1ccccc1OCCNC(=O)c1ccc(Br)cc1	CAL PDZ FP-2 32.9 (no result: CAL PDZ FP-1)
COC(=O)c1cn[nH]c1N	none

Screens: PubChem BioAssay, Broad Institute
